Data: ChEMBL document CHEMBL1770090, “Synthesis, antimicrobial, antioxidant, anti-hemolytic and cytotoxic evaluation of new imidazole-based heterocycles” (Eur J Med Chem, 2011)
Values after ≈ are worked out from the molar mass of the structure shown.

Legend:
Bacillus subtilis [1] = experiment: Antimicrobial activity against Bacillus subtilis ATCC 6633 after 24 hrs by agar well diffusion method; type: functional
Outline: (§1)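 Agar well diffusion. Inocula of 100 µL: bacteria 1 × 10^8 CFU/mL on nutrient agar, yeast 1 × 10^6 CFU/mL on Sabouraud dextrose agar, fungi 1 × 10^4 spore/mL on potato dextrose agar. 10 mm wells received 100 µL of compound at 100 mg/mL in DMSO. Bacteria incubated 24 h at 37 °C, fungi 48 h at 28 °C. Controls were DMSO, ciprofloxacin 50 µg/mL and ketoconazole 50 µg/mL. Inhibition zone diameter in mm, scored N.A. to ++++, average of triplicates.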

Priestia megaterium [2] = experiment: Antimicrobial activity against Bacillus megaterium ATCC 9885 after 24 hrs by agar well diffusion method; type: functional; outline: as §1
Staphylococcus aureus [3] = experiment: Antimicrobial activity against Staphylococcus aureus ATCC 29213 after 24 hrs by agar well diffusion method; type: functional; outline: as §1
Klebsiella pneumoniae [4] = experiment: Antimicrobial activity against Klebsiella pneumoniae ATCC 13883 after 24 hrs by agar well diffusion method; type: functional; outline: as §1
Pseudomonas aeruginosa [5] = experiment: Antimicrobial activity against Pseudomonas aeruginosa ATCC 27953 after 24 hrs by agar well diffusion method; type: functional; outline: as §1
Escherichia coli [6] = experiment: Antimicrobial activity against Escherichia coli ATCC 25922 after 24 hrs by agar well diffusion method; type: functional; outline: as §1
Candida albicans = experiment: Antimicrobial activity against Candida albicans NRRL Y-477 after 48 hrs by agar well diffusion method; type: functional; outline: as §1
Aspergillus niger = experiment: Antimicrobial activity against Aspergillus niger after 48 hrs by agar well diffusion method; type: functional; outline: as §1
Priestia megaterium [7] = experiment: Antimicrobial activity against Bacillus megaterium ATCC 9885 after 24 hrs by two fold serial dilution technique; type: functional; conditions: ATCC 9885, 24 h
Outline: (§2)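 Tested only compounds giving inhibition zones ≥ 16 mm, by two-fold serial dilution in nutrient broth. Final concentrations were […], 175, 87.5, 43.8 and 21.9 µg/mL. Each 5 mL tube received 0.1 mL inoculum of about 1 × 10^8 CFU/mL and was incubated 24 h at 37 °C. MIC was the lowest concentration with no growth.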

Bacillus subtilis [8] = experiment: Antimicrobial activity against Bacillus subtilis ATCC 6633 after 24 hrs by two fold serial dilution technique; type: functional; conditions: ATCC 6633, 24 h; outline: as §2
Staphylococcus aureus [9] = experiment: Antimicrobial activity against Staphylococcus aureus ATCC 29213 after 24 hrs by two fold serial dilution technique; type: functional; conditions: ATCC 29213, 24 h; outline: as §2
Klebsiella pneumoniae [10] = experiment: Antimicrobial activity against Klebsiella pneumoniae ATCC 13883 after 24 hrs by two fold serial dilution technique; type: functional; conditions: ATCC 13883, 24 h; outline: as §2
Pseudomonas aeruginosa [11] = experiment: Antimicrobial activity against Pseudomonas aeruginosa ATCC 27953 after 24 hrs by two fold serial dilution technique; type: functional; conditions: ATCC 27953, 24 h; outline: as §2
Escherichia coli [12] = experiment: Antimicrobial activity against Escherichia coli ATCC 25922 after 24 hrs by two fold serial dilution technique; type: functional; conditions: ATCC 25922, 24 h; outline: as §2
[13] = Antioxidant activity assessed as ABTS radical scavenging activity at 2 mM; type: functional
Outline: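 ABTS (60 µM, 2 mL) was oxidized with MnO2 (25 mg/mL, 3 mL) in 0.1 M phosphate buffer pH 7, then centrifuged and filtered, with A734 adjusted to about 0.5. 50 µL of 2 mM compound in MeOH/phosphate buffer (1:1) was added. Colour loss expressed as % inhibition. L-ascorbic acid was the standard; blank and negative controls used MeOH/buffer.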

[14] = Antioxidant activity in rat erythrocytes assessed as inhibition of peroxyl radicals-induced hemolysis at 2 mM after 2 hrs; type: functional; conditions: Erythrocyte, read-out: INH
Outline: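 Rat blood from cardiac puncture, heparinized. Erythrocytes were washed three times in 0.15 M NaCl. A 10% suspension in PBS pH 7.4 was mixed with an equal volume of 200 mM AAPH in PBS containing sample, then shaken at 37 °C for 2 h. Mixture diluted with 8 volumes of PBS and centrifuged; supernatant A540 compared with a water-lysed sample for complete hemolysis. L-ascorbic acid was the positive control. Mean ± SD.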

[15] = Cytotoxicity against mouse EAC cells assessed as cell viability using trypan blue staining after 2 hrs by hemocytometer analysis; type: functional, cell-based; conditions: Ehrlich

MIC (Priestia megaterium [7]) | MIC (Bacillus subtilis [8]) | MIC (Staphylococcus aureus [9]) | MIC (Klebsiella pneumoniae [10]) | MIC (Pseudomonas aeruginosa [11]) | MIC (Escherichia coli [12]) | SMILES | diameter of the inhibition zone (DIZ) (Bacillus subtilis [1]) | diameter of the inhibition zone (DIZ) (Priestia megaterium [2]) | diameter of the inhibition zone (DIZ) (Staphylococcus aureus [3]) | diameter of the inhibition zone (DIZ) (Klebsiella pneumoniae [4]) | diameter of the inhibition zone (DIZ) (Pseudomonas aeruginosa [5]) | diameter of the inhibition zone (DIZ) (Escherichia coli [6]) | diameter of the inhibition zone (DIZ) (Candida albicans) | diameter of the inhibition zone (DIZ) (Aspergillus niger) | inhibition [13] | percent hemolysis at 2000 µM [14] | IC50 [15]
21.9 µg/mL (≈ 66.1 µM) | 10.9 µg/mL (≈ 32.9 µM) | 21.9 µg/mL (≈ 66.1 µM) | 10.9 µg/mL (≈ 32.9 µM) | 10.9 µg/mL (≈ 32.9 µM) | 21.9 µg/mL (≈ 66.1 µM) | O=C(O)c1cn(C2CC2)c2cc(N3CCNCC3)c(F)cc2c1=O [CIPROFLOXACIN] | >=21 mm | 16 mm | 16 mm | >=21 mm | >=21 mm | 16 mm | <=4 mm | <=4 mm |  |  | 
 | 43.8 µg/mL (≈ 140 µM) | 43.8 µg/mL (≈ 140 µM) | 21.9 µg/mL (≈ 69.9 µM) |  |  | C/C(=N\N=C1\NC(=O)CS1)c1nc(-c2ccccc2)[nH]c1C | 16 mm | <=4 mm | 16 mm | 16 mm | <=4 mm | <=4 mm | <=4 mm | <=4 mm |  |  | 
21.9 µg/mL (≈ 56.5 µM) | 43.8 µg/mL (≈ 113 µM) | 21.9 µg/mL (≈ 56.5 µM) |  | 21.9 µg/mL (≈ 56.5 µM) | 21.9 µg/mL (≈ 56.5 µM) | C/C(=N\NC(=O)/C(C#N)=C\c1ccc(F)cc1)c1nc(-c2ccccc2)[nH]c1C | 16 mm | >=21 mm | >=21 mm | 10 mm | 16 mm | 16 mm | <=4 mm | <=4 mm | 68.6% | 0.86% | 85.2 µg/mL (≈ 220 µM)
